Test results published in ChEMBL document CHEMBL4406880, “Design, synthesis, and bioactivity of dihydropyrimidine derivatives as kinesin spindle protein inhibitors” (Bioorg Med Chem, 2019).

Key:
Type in all cases: functional
[1] = test system: NCI-H522; test: Growth inhibition of human NCI-H522 cells assessed as cell viability at 0.001 uM incubated for 48 hrs by sulforhodamine B assay relative to control; conditions: NCI-H522, 48 h, read-out: Activity
[2] = test system: BT-549; test: Growth inhibition of human BT549 cells assessed as cell viability at 100 uM incubated for 48 hrs by sulforhodamine B assay; conditions: BT-549, 48 h, read-out: Activity
[3] = test system: HCC 2998; test: Growth inhibition of human HCC2998 cells assessed as cell viability at 0.1 uM incubated for 48 hrs by sulforhodamine B assay; conditions: HCC 2998, 48 h, read-out: Activity
[4] = test system: MDA-MB-468; test: Growth inhibition of human MDA-MB-468 cells incubated for 48 hrs by sulforhodamine B assay; conditions: MDA-MB-468, 48 h
In short: (§1)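 NCI-60 five-dose SRB assay in RPMI 1640 with 5% FBS, 37 °C, 5% CO2. Compound given at five tenfold dilutions, 0.01–100 µM, for 48 h. Adherent cells fixed with TCA, suspension cells with 16% final TCA. Bound SRB read at 515 nm and growth calculated against time-zero and untreated controls. GI50 taken from dose–response curves as the concentration giving a 50% decrease in net cell growth.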

[5] = test system: SN12C; test: Growth inhibition of human SN12C cells assessed as cell viability at 1 uM incubated for 48 hrs by sulforhodamine B assay; conditions: read-out: Activity
[6] = test system: NCI-H23; test: Growth inhibition of human NCI-H23 cells assessed as cell viability at 100 uM incubated for 48 hrs by sulforhodamine B assay; conditions: NCI-H23, 48 h, read-out: Activity
[7] = test system: UO-31; test: Growth inhibition of human UO31 cells assessed as cell viability at 100 uM incubated for 48 hrs by sulforhodamine B assay; conditions: UO-31, 48 h, read-out: Activity
[8] = test system: OVCAR-4; test: Growth inhibition of human OVCAR4 cells assessed as cell viability at 1 uM incubated for 48 hrs by sulforhodamine B assay; conditions: OVCAR-4, 48 h, read-out: Activity
[9] = test system: TK-10; test: Growth inhibition of human TK10 cells assessed as cell viability at 0.001 uM incubated for 48 hrs by sulforhodamine B assay relative to control; conditions: TK-10, 48 h, read-out: Activity
[10] = test system: T47D; test: Growth inhibition of human T47D cells assessed as cell viability at 1 uM incubated for 48 hrs by sulforhodamine B assay; conditions: read-out: Activity
[11] = test system: T47D; test: Growth inhibition of human T47D cells assessed as cell viability at 0.1 uM incubated for 48 hrs by sulforhodamine B assay; conditions: read-out: Activity
[12] = test system: HL-60(TB); test: Growth inhibition of human HL-60(TB) cells assessed as cell viability at 0.1 uM incubated for 48 hrs by sulforhodamine B assay; conditions: HL-60, 48 h, read-out: Activity
In short: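 NCI-60 five-dose assay, SRB end-point, same culture conditions. Compound is tested at tenfold dilutions of 0.01, 0.1, 1, 10 and 100 µM for 48 h at 37 °C, with DMSO/PBS vehicle controls. Percentage growth at each concentration is taken against untreated cells and a time-zero plate. GI50 is 50% net growth decrease, TGI is total growth inhibition, and LC50 is 50% loss of initial cells.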

[13] = test system: RXF 393; test: Growth inhibition of human RXF393 cells assessed as cell viability at 0.1 uM incubated for 48 hrs by sulforhodamine B assay; conditions: RXF 393, 48 h, read-out: Activity
[14] = test system: HT-29; test: Growth inhibition of human HT-29 cells assessed as cell viability at 1 uM incubated for 48 hrs by sulforhodamine B assay; conditions: HT-29, 48 h, read-out: Activity
[15] = test system: NCI-H226; test: Growth inhibition of human NCI-H226 cells assessed as cell viability at 1 uM incubated for 48 hrs by sulforhodamine B assay; conditions: NCI-H226, 48 h, read-out: Activity
[16] = test system: M14; test: Growth inhibition of human M14 cells assessed as cell viability at 100 uM incubated for 48 hrs by sulforhodamine B assay; conditions: M14, 48 h, read-out: Activity
[17] = test system: K562; test: Growth inhibition of human K562 cells assessed as cell viability at 0.001 uM incubated for 48 hrs by sulforhodamine B assay relative to control; conditions: K562, 48 h, read-out: Activity
[18] = test system: SK-OV-3; test: Growth inhibition of human SKOV3 cells assessed as cell viability at 1 uM incubated for 48 hrs by sulforhodamine B assay; conditions: SK-OV-3, 48 h, read-out: Activity
[19] = test system: K562; test: Growth inhibition of human K562 cells assessed as cell viability at 0.1 uM incubated for 48 hrs by sulforhodamine B assay; conditions: K562, 48 h, read-out: Activity
[20] = test system: HOP-62; test: Growth inhibition of human HOP62 cells assessed as cell viability at 100 uM incubated for 48 hrs by sulforhodamine B assay; conditions: HOP-62, 48 h, read-out: Activity
[21] = test system: UO-31; test: Growth inhibition of human UO31 cells assessed as cell viability at 1 uM incubated for 48 hrs by sulforhodamine B assay; conditions: UO-31, 48 h, read-out: Activity
[22] = test system: SNB-19; test: Growth inhibition of human SNB19 cells assessed as cell viability at 0.1 uM incubated for 48 hrs by sulforhodamine B assay; conditions: SNB-19, 48 h, read-out: Activity
[23] = test system: NCI/ADR-RES; test: Growth inhibition of human NCI/ADR-RES cells incubated for 48 hrs by sulforhodamine B assay; in short: as §1
[24] = test system: SNB-19; test: Growth inhibition of human SNB19 cells assessed as cell viability at 1 uM incubated for 48 hrs by sulforhodamine B assay; conditions: SNB-19, 48 h, read-out: Activity
[25] = test system: A549; test: Growth inhibition of human A549/ATCC cells assessed as cell viability at 0.001 uM incubated for 48 hrs by sulforhodamine B assay relative to control; conditions: A549, 48 h, read-out: Activity
[26] = test system: M14; test: Growth inhibition of human M14 cells incubated for 48 hrs by sulforhodamine B assay; conditions: M14, 48 h; in short: as §1
[27] = test system: MDA-MB-435; test: Growth inhibition of human MDA-MB-435 cells assessed as cell viability at 0.001 uM incubated for 48 hrs by sulforhodamine B assay relative to control; conditions: MDA-MB-435, 48 h, read-out: Activity
[28] = test system: OVCAR-4; test: Growth inhibition of human OVCAR4 cells assessed as cell viability at 0.001 uM incubated for 48 hrs by sulforhodamine B assay relative to control; conditions: OVCAR-4, 48 h, read-out: Activity
[29] = test system: HOP-62; test: Growth inhibition of human HOP62 cells incubated for 48 hrs by sulforhodamine B assay; conditions: HOP-62, 48 h; in short: as §1
[30] = read-out: LC50 (the source's name)
[31] = read-out: pLC50 (the source's name) (converted)

CC1=C(C(=O)OCc2ccccc2)C(c2ccc3c(c2)OCO3)n2c(nc3ccccc32)N1 (racemic)
viability at 0.001 µM [1]: 78% | viability at 100 µM [2]: 35% | viability at 0.1 µM [3]: 96% | GI50 ([4]; read-out: GI50): 0.27 µM | CC50 [4, 30]: > 100 µM | TGI ([4]; read-out: TGI): > 100 µM | GI50 ([4]; read-out: pGI50 (converted)): 0.269 µM | CC50 [4, 31]: > 100 µM | TGI ([4]; read-out: pTGI): > 100 µM | viability at 1 µM [5]: 42% | viability at 100 µM [6]: 44% | viability at 100 µM [7]: -7% | viability at 1 µM [8]: 61% | viability at 0.001 µM [9]: 92% | viability at 1 µM [10]: 30% | viability at 0.1 µM [11]: 93% | viability at 0.1 µM [12]: 97% | viability at 0.1 µM [13]: 90% | viability at 1 µM [14]: 8% | viability at 1 µM [15]: 66% | viability at 100 µM [16]: 24% | viability at 0.001 µM [17]: 93% | viability at 1 µM [18]: 27% | viability at 0.1 µM [19]: 82% | viability at 100 µM [20]: 31% | viability at 1 µM [21]: 38% | viability at 0.1 µM [22]: 95% | GI50 ([23]; read-out: GI50): 0.33 µM | CC50 [23, 30]: > 100 µM | TGI ([23]; read-out: TGI): > 100 µM | GI50 ([23]; read-out: pGI50 (converted)): 0.331 µM | CC50 [23, 31]: > 100 µM | TGI ([23]; read-out: pTGI): > 100 µM | viability at 1 µM [24]: 35% | viability at 0.001 µM [25]: 95% | GI50 ([26]; read-out: GI50): 0.46 µM | LC50 (50% net cell kill) ([26]; read-out: LC50): > 100 µM | TGI ([26]; read-out: TGI): > 100 µM | GI50 ([26]; read-out: pGI50 (converted)): 0.468 µM | LC50 (50% net cell kill) ([26]; read-out: pLC50 (converted)): > 100 µM | TGI ([26]; read-out: pTGI): > 100 µM | viability at 0.001 µM [27]: 93% | viability at 0.001 µM [28]: 82% | GI50 ([29]; read-out: GI50): 0.78 µM | CC50 [29, 30]: > 100 µM | TGI ([29]; read-out: TGI): > 100 µM | GI50 ([29]; read-out: pGI50 (converted)): 0.776 µM | CC50 [29, 31]: > 100 µM | TGI ([29]; read-out: pTGI): > 100 µM
